Our source for the inhibition, CC50 and IC50 values is ChEMBL document CHEMBL3351586, “Diterpenes from a Chinese collection of the brown alga Dictyota plectens” (J Nat Prod, 2014).

For data set [1], the system named is HEK293. Put plainly: Inhibition of Influenza A virus (A/Viet Nam/1203/2004(H5N1)) hemagglutinin-mediated entry in HEK293 cells compound pretreated with target cells for 15 mins prior infection measured 48 hrs post infection by luciferase reporter assay. It counts as cell-based. In outline: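 Entry screen: HIV-based pseudotype bearing H5N1 hemagglutinin (HA). Compounds tested at 30.0 μM. Value reported as percent inhibition of HA-mediated entry.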

Data set [2] in a line: Cytotoxicity against HEK293 cells infected with Influenza A virus (A/Viet Nam/1203/2004(H5N1)). The class given is cell-based. The settings on record: human. In outline:
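Cytotoxicity measured on 293T cells and reported as CC50 (μmol/L).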

The nature of data set [3]: Antiinflammatory activity in mouse peritoneal macrophages assessed as inhibition of LPS-induced NO production at 10 uM. The class given is functional. The settings on record: Peritoneal macrophage cell.
A short description of data set [4]: Antiinflammatory activity in mouse peritoneal macrophages assessed as inhibition of LPS-induced NO production at 1 uM. The class given is functional. The following applies: Peritoneal macrophage cell.
The subject of data set [5] is Human immunodeficiency virus 1. Put plainly: Antiviral activity against VSV-G protein pseudotyped HIV1 system in HEK293T cells assessed as reduction in p24 level after 48 hrs by ELISA. The class given is functional, organism-based. The settings on record: Human immunodeficiency virus 1, HEK-293T. In a few lines: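 VSV-G-pseudotyped HIV used as a counter-screen to judge the specificity of HA-directed entry inhibitors.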

Data set [6] concerns HEK293. Kind of data set: Cytotoxicity against HEK293 cells infected with VSV-G protein pseudotyped HIV1. It counts as cell-based. The settings on record: Homo sapiens.

For `CC(C)=CCC[C@@H](C)[C@@H]1[C@H](O)C/C(C)=C/C/C=C(/C=O)[C@H]1C=O`, the inhibition with HEK293 [1] worked out at 59%. The compound also registered a CC50 in data set [2] of more than 60 µM. In addition, the inhibition at 10 µM in data set [3] was 86%. The inhibition at 1 µM in data set [4] is less than 50%.

For the compound `CC(C)=CCC[C@@H](C)[C@H]1C2=C(C(=O)OC2)[C@H]2C[C@H]2[C@H](C)C[C@H]1O`, in the data set on HEK293 [1], the inhibition amounted to 62%. Further, the CC50 in data set [2] is more than 60 µM. Further, in data set [3], the inhibition at 10 µM is less than 50%.

As to `CC(=O)O[C@H]1C/C=C(\C)CC[C@@H]([C@H](C)CCC=C(C)C)[C@@H](O)/C=C/1C`, the IC50 in data set [5] was 30.5 µM; with HEK293 [6], more than 60 µM. In data set [3], the inhibition at 10 µM was less than 50%.

For the compound `C=C1C[C@@H](O)[C@@H]([C@H](C)CCC=C(C)C)[C@@H](O)[C@@H]2C(C)=CC[C@@H]12`, the results for the IC50 (in data set [5]; in the data set with HEK293 [6]) were 26.1 µM and more than 60 µM, respectively. Moreover, the inhibition at 10 µM in data set [3] is less than 50%.

With `C=C1CC[C@@H](O)[C@@]2(C)C[C@@H](OC(C)=O)C3=C(C(C)C)CC[C@]3(C)C[C@]12O`, the figures for the IC50 (in data set [5]; in the data set on HEK293 [6]) were 16.1 µM and 53 µM, respectively. The inhibition at 10 µM in data set [3] is less than 50%.

For the compound `C=C1C[C@H](O)[C@@H]([C@@](C)(O)CCC=C(C)C)[C@@H](O)[C@@H]2C(C)=CC[C@@H]12`, the inhibition with HEK293 [1] stood at 50%. Moreover, the CC50 in data set [2] was more than 60 µM. The inhibition at 10 µM in data set [3] is less than 50%.

In the case of `Cc1ccnc2c1NC(=O)c1cccnc1N2C1CC1` [NEVIRAPINE], in data set [5], the IC50 was 0.05 µM.

`C=C1CC[C@@H]([C@@](C)(O)CCC=C(C)C)[C@@H](O)[C@@H]2C(C)=CC[C@@H]12`: the figures for the IC50 (in data set [5]; in the data set with HEK293 [6]) were 24 µM and more than 60 µM, respectively. Also, the inhibition at 10 µM in data set [3] was found to be 90%. Also, the inhibition at 1 µM in data set [4] was less than 50%.

Take `CC(=O)OC[C@@H]1/C(C=O)=C\C/C=C(\C)C[C@@H](O)[C@H]1[C@H](C)CCC=C(C)C`: the IC50 in data set [5] was 21.9 µM; in the data set with HEK293 [6], more than 60 µM. In addition, in data set [3], the inhibition at 10 µM was less than 50%.

`C/C1=C/CC/C(C)=C/C[C@@]2(C)CC[C@@](O)(C(C)C)[C@@H]2CC1=O` (relative stereo): the inhibition in the data set on HEK293 [1] worked out at 56%. The same compound yielded a CC50 in data set [2] of more than 60 µM. Further, the inhibition at 10 µM in data set [3] was less than 50%.
